Calls of active or inactive are those of the source. The calls are words filed in the database; no cut-off is given here.
Key:
[1] = Cytotoxicity against human PANC1 cells by MTT assay; format: functional, cell-based; settings: PANC-1
[2] = Cytotoxicity against human PC3 cells by MTT assay; format: functional, cell-based; settings: PC-3
[3] = Cytotoxicity against human HCT116 cells by MTT assay; format: functional, cell-based; settings: HCT-116
PANC-1 [4] = assay: Inhibition of cell migration in human PANC1 cells at 2 and 4 microM after 48 hrs by wound healing assay; format: functional, cell-based
Outline: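 Scratch wound made in PANC-1 monolayer; cells treated with compound at 2.0 and 4.0 μM, DMSO vehicle control; wound area photographed at 20× magnification at 0 h and after incubation; statistics from three independent experiments.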

PANC-1 [5] = assay: Inhibition of colony formation in human PANC1 cells at 2 and 4 uM for 5 days by crystal violet staining based microscopic analysis; format: functional, cell-based
Outline: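 PANC-1 seeded at 1 × 10^3 cells/well, treated with compound alongside DMSO for 5 days; crystal violet-stained colonies counted in random fields and imaged under inverted microscope (20×); three independent experiments.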

PANC-1 [6] = assay: Inhibition of cell invasion in human PANC1 cells at 2 and 4 uM for 24 hrs by matrigel invasion assay; format: functional, cell-based
Outline: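 Boyden chamber matrigel invasion: PANC-1 treated 24 h with compound (2.0 and 4.0 μM); invaded cells counted in five random fields per group under inverted microscope (20×); three independent experiments, p < 0.05.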

PANC-1 [7] = assay: Inhibition of cell invasion in human PANC1 cells by 3D invasion assay in presence of neutralized collagen; format: functional, cell-based
Outline: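 PANC-1 mixed with neutralized collagen, spotted centrally in wells and solidified as a cell-collagen hemisphere; fresh medium with or without compound added; invasion beyond the original collagen boundary scored against DMSO-treated cells.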

PANC-1 [8] = assay: Antimetastatic activity in human PANC1 cells at 2 and 4 uM after 24 hrs by fluorescent gelatin degradation assay; format: functional, cell-based
Outline: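 PANC-1 grown 24 h on coverslips coated with cross-linked FITC-conjugated gelatin in presence of compound; matrix degradation spots visualized by fluorescence and degraded area highlighted by image analysis.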

[9] = Downregulation of MMP-2 expression in human PANC1 cells at 2 and 4 uM by western blot analysis; format: functional, cell-based; settings: PANC-1
Outline: (§1)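 PANC-1 seeded in six-well plates and treated with indicated compound concentrations; whole-cell lysates probed for target proteins by Western blotting.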

[10] = Downregulation of MMP-9 expression in human PANC1 cells at 2 and 4 uM by western blot analysis; format: functional, cell-based; settings: PANC-1; outline: as §1
[11] = Upregulation of TIMP1 expression in human PANC1 cells by western blot analysis; format: functional, cell-based; settings: PANC-1; outline: as §1
[12] = Upregulation of E-cadherin expression in human PANC1 cells at 2 and 4 uM by western blot analysis; format: functional, cell-based; settings: PANC-1; outline: as §1
PANC-1 [13] = assay: Inhibition of PI3K-mediated Akt phosphorylation at S473 residue in human PANC1 cells by western blot analysis; format: cell-based; outline: as §1
[14] = Downregulation of PI3K-p85 alpha expression in human PANC1 cells by western blot analysis; format: functional, cell-based; settings: PANC-1; outline: as §1
[15] = Downregulation of PI3K-p110 alpha expression in human PANC1 cells by western blot analysis; format: functional, cell-based; settings: PANC-1; outline: as §1
[16] = Downregulation of NF-kappaB expression in human PANC1 cells by western blot analysis; format: functional, cell-based; settings: PANC-1; outline: as §1
[17] = Downregulation of S6K expression in human PANC1 cells at 2 and 4 uM by western blot analysis; format: functional, cell-based; settings: PANC-1; outline: as §1
[18] = Effect on total mTOR expression in human PANC1 cells at 2 and 4 uM by western blot analysis; format: cell-based; settings: panc-1; outline: as §1
PANC-1 [19] = assay: Inhibition of PI3K-mediated mTOR phosphorylation in human PANC1 cells at 2 and 4 uM by western blot analysis; format: cell-based; outline: as §1

`CCC(/C=C/C(=O)N[C@@H](Cc1ccccc1)C(=O)OC)=C\c1ccc2c(c1)OCO2` gave an IC50 [1] greater than 100 µM, an IC50 [2] of 41.9 µM and an IC50 [3] of 48.3 µM.

With `CCC(/C=C/C(=O)N1CCC[C@H]1C(=O)OC)=C\c1ccc2c(c1)OCO2` the IC50 [1] was 42.2 µM, the IC50 [2] was 16 µM and the IC50 [3] was 49.8 µM.

With `CCC(/C=C/C(=O)NC1(CC(=O)OC)CCCCC1)=C\c1ccc2c(c1)OCO2` the IC50 [1] was greater than 100 µM, the IC50 [2] was 20 µM and the IC50 [3] was greater than 100 µM.

Work on `CCCCC(=O)NC1(CC(=O)NNc2ccccc2)CCN(C(=O)/C=C/C(=C/c2ccc3c(c2)OCO3)CC)CC1` yielded an IC50 [1] of 4 µM, an IC50 [2] of 15 µM and an IC50 [3] greater than 100 µM. For the same molecule, the inhibition (PANC-1 [4]) was “Active”, the inhibition (PANC-1 [5]) was “Active” and the inhibition (PANC-1 [6]) was “Active”. For the same molecule, the inhibition (PANC-1 [7]) was “Dose-dependent effect”, the inhibition (PANC-1 [8]) was “Active” and the inhibition [9] was “Active”. The inhibition [10] was “Active”, the Activity [11] was “Dose-dependent effect” and the Activity [12] was “Active”. The inhibition (PANC-1 [13]) was “Dose-dependent effect”, the inhibition [14] was “Dose-dependent effect” and the inhibition [15] was “Dose-dependent effect”. The inhibition [16] was “Dose-dependent effect”, the inhibition [17] was “Active” and the Activity [18] was “Non-toxic”. The inhibition (PANC-1 [19]) was “Active”.

Work on `CCC(/C=C/C(=O)N[C@@H](C)C(=O)OC)=C\c1ccc2c(c1)OCO2` yielded an IC50 [1] of 6.7 µM, an IC50 [2] of 43.5 µM and an IC50 [3] of 47.1 µM.

`CCC(/C=C/C(=O)O)=C\c1ccc2c(c1)OCO2` gave an IC50 [1] greater than 100 µM, an IC50 [2] greater than 100 µM and an IC50 [3] greater than 100 µM.

Molecule `CCC(/C=C/C(=O)NCC1(CC(=O)OC)CCCCC1)=C\c1ccc2c(c1)OCO2` has an IC50 [1] of 10 µM, an IC50 [2] of 45.2 µM and an IC50 [3] of 47.6 µM.
